Assays:
Format in all cases: functional
Candida albicans [1] = experiment: Growth inhibition of Candida albicans ATCC 90028 at 0.125 ug/ml incubated for 18 hrs at 35 degC by broth microdilution method relative to control; conditions: ATCC 90028, 18 h, read-out: GI
Candida albicans [2] = experiment: Growth inhibition of Candida albicans ATCC 90028 at 8 ug/ml incubated for 4 hrs at 35 degC by broth microdilution method relative to control; conditions: ATCC 90028, 4 h, read-out: GI
Candida albicans [3] = experiment: Growth inhibition of Candida albicans ATCC 90028 at 16 ug/ml incubated for 48 hrs at 35 degC by broth microdilution method relative to control; conditions: ATCC 90028, 48 h, read-out: GI
MCF7 [4] = experiment: Antiproliferative activity against human MCF7 cells assessed as cell viability at 50 uM after 72 hrs by MTT assay; conditions: MCF7, 72 h, read-out: Activity
In short: (§1)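 MTT viability assay in CCRF-CEM and MCF-7 cells after 72 h exposure at 25, 50, 100 and 200 µM. Results are relative to control cells without inhibitor in 0.5% DMSO. Done in triplicate; values are means ± SD of three independent experiments.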

CCRF-CEM [5] = experiment: Antiproliferative activity against human CCRF-CEM cells assessed as cell viability at 25 uM after 72 hrs by MTT assay; conditions: read-out: Activity; in short: as §1
Candida albicans [6] = experiment: Growth inhibition of Candida albicans ATCC 90028 at 4 ug/ml incubated for 18 hrs at 35 degC by broth microdilution method relative to control; conditions: ATCC 90028, 18 h, read-out: GI
Candida albicans [7] = experiment: Growth inhibition of Candida albicans ATCC 90028 at 0.0313 ug/ml incubated for 18 hrs at 35 degC by broth microdilution method relative to control; conditions: ATCC 90028, 18 h, read-out: GI
Candida albicans [8] = experiment: Growth inhibition of Candida albicans ATCC 90028 at 0.0625 ug/ml incubated for 18 hrs at 35 degC by broth microdilution method relative to control; conditions: ATCC 90028, 18 h, read-out: GI
Candida albicans [9] = experiment: Growth inhibition of Candida albicans ATCC 90028 at 1 ug/ml incubated for 18 hrs at 35 degC by broth microdilution method relative to control; conditions: ATCC 90028, 18 h, read-out: GI
Candida albicans [10] = experiment: Growth inhibition of Candida albicans ATCC 90028 at 16 ug/ml incubated for 18 hrs at 35 degC by broth microdilution method relative to control; conditions: ATCC 90028, 18 h, read-out: GI
CCRF-CEM [11] = experiment: Antiproliferative activity against human CCRF-CEM cells assessed as cell viability at 50 uM after 72 hrs by MTT assay; conditions: read-out: Activity; in short: as §1
Candida albicans [12] = experiment: Growth inhibition of Candida albicans ATCC 90028 at 0.125 ug/ml incubated for 4 hrs at 35 degC by broth microdilution method relative to control; conditions: ATCC 90028, 4 h, read-out: GI
Candida albicans [13] = experiment: Growth inhibition of Candida albicans ATCC 90028 at 0.5 ug/ml incubated for 18 hrs at 35 degC by broth microdilution method relative to control; conditions: ATCC 90028, 18 h, read-out: GI
Candida albicans [14] = experiment: Growth inhibition of Candida albicans ATCC 90028 at 2 ug/ml incubated for 4 hrs at 35 degC by broth microdilution method relative to control; conditions: ATCC 90028, 4 h, read-out: GI
Candida albicans [15] = experiment: Growth inhibition of Candida albicans ATCC 90028 at 0.0625 ug/ml incubated for 4 hrs at 35 degC by broth microdilution method relative to control; conditions: ATCC 90028, 4 h, read-out: GI
CCRF-CEM [16] = experiment: Antiproliferative activity against human CCRF-CEM cells assessed as cell viability at 200 uM after 72 hrs by MTT assay; conditions: read-out: Activity; in short: as §1
MCF7 [17] = experiment: Antiproliferative activity against human MCF7 cells assessed as cell viability at 100 uM after 72 hrs by MTT assay; conditions: MCF7, 72 h, read-out: Activity; in short: as §1
Candida albicans [18] = experiment: Growth inhibition of Candida albicans ATCC 90028 at 1 ug/ml incubated for 4 hrs at 35 degC by broth microdilution method relative to control; conditions: ATCC 90028, 4 h, read-out: GI
Candida albicans [19] = experiment: Growth inhibition of Candida albicans ATCC 90028 at 0.25 ug/ml incubated for 18 hrs at 35 degC by broth microdilution method relative to control; conditions: ATCC 90028, 18 h, read-out: GI
MCF7 [20] = experiment: Antiproliferative activity against human MCF7 cells assessed as cell viability at 200 uM after 72 hrs by MTT assay; conditions: MCF7, 72 h, read-out: Activity; in short: as §1
Candida albicans [21] = experiment: Growth inhibition of Candida albicans ATCC 90028 at 0.0313 ug/ml incubated for 4 hrs at 35 degC by broth microdilution method relative to control; conditions: ATCC 90028, 4 h, read-out: GI
MCF7 [22] = experiment: Antiproliferative activity against human MCF7 cells assessed as cell viability at 25 uM after 72 hrs by MTT assay; conditions: MCF7, 72 h, read-out: Activity; in short: as §1
CCRF-CEM [23] = experiment: Antiproliferative activity against human CCRF-CEM cells assessed as cell viability at 100 uM after 72 hrs by MTT assay; conditions: read-out: Activity; in short: as §1
Candida albicans [24] = experiment: Growth inhibition of Candida albicans ATCC 90028 at 0.25 ug/ml incubated for 4 hrs at 35 degC by broth microdilution method relative to control; conditions: ATCC 90028, 4 h, read-out: GI
Candida albicans [25] = experiment: Growth inhibition of Candida albicans ATCC 90028 at 8 ug/ml incubated for 18 hrs at 35 degC by broth microdilution method relative to control; conditions: ATCC 90028, 18 h, read-out: GI
Candida albicans [26] = experiment: Growth inhibition of Candida albicans ATCC 90028 at 2 ug/ml incubated for 18 hrs at 35 degC by broth microdilution method relative to control; conditions: ATCC 90028, 18 h, read-out: GI
Candida albicans [27] = experiment: Growth inhibition of Candida albicans ATCC 90028 at 0.5 ug/ml incubated for 4 hrs at 35 degC by broth microdilution method relative to control; conditions: ATCC 90028, 4 h, read-out: GI
Candida albicans [28] = experiment: Fungicidal activity against Candida albicans ATCC 90028 assessed as log reduction in cell viability at 16 ug/ml after 48 hrs at 35 degC
In short: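 MFC assay on C. albicans ATCC 90028 following M27-A3, at the molar equivalent of 16 µg/mL. CFU of treated cells were compared with CFU of the untreated inoculum. Activity is given as lg R = lg CFU/mL control − lg CFU/mL treated, and lg R ≥3 was defined as fungicidal. Values are means of two independent experiments.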

Candida albicans [29] = experiment: Growth inhibition of Candida albicans ATCC 90028 at 8 ug/ml incubated for 48 hrs at 35 degC by broth microdilution method relative to control; conditions: ATCC 90028, 48 h, read-out: GI

CC(Cn1cnc2c1c(=O)n(C)c(=O)n2C)OC(=O)C1c2ccccc2-c2ccccc21 (configuration not stated) showed an inhibition of growth at 0.125 µg/mL (Candida albicans [1]) of 99.7%, an inhibition of growth at 8 µg/mL (Candida albicans [2]) of 99.4% and an inhibition of growth at 16 µg/mL (Candida albicans [3]) of 99.3%. It also gave a viability at 50 µM (MCF7 [4]) of 85.1%, a viability at 25 µM (CCRF-CEM [5]) of 41.5% and an inhibition of growth at 4 µg/mL (Candida albicans [6]) of 100%. For the same compound, the inhibition of growth at 0.0313 µg/mL (Candida albicans [7]) was 99.8%, the inhibition of growth at 0.0625 µg/mL (Candida albicans [8]) was 99.7% and the inhibition of growth at 1 µg/mL (Candida albicans [9]) was 99.8%. The inhibition of growth at 16 µg/mL (Candida albicans [10]) was 99.8%, the viability at 50 µM (CCRF-CEM [11]) was 2.8% and the inhibition of growth at 0.125 µg/mL (Candida albicans [12]) was 98.9%. It also gave an inhibition of growth at 0.5 µg/mL (Candida albicans [13]) of 99.8%, an inhibition of growth at 2 µg/mL (Candida albicans [14]) of 99.4% and an inhibition of growth at 0.0625 µg/mL (Candida albicans [15]) of 99%. For the same compound, the viability at 200 µM (CCRF-CEM [16]) was 2.3%, the viability at 100 µM (MCF7 [17]) was 63.5% and the inhibition of growth at 1 µg/mL (Candida albicans [18]) was 99.3%. The inhibition of growth at 0.25 µg/mL (Candida albicans [19]) was 99.9%, the viability at 200 µM (MCF7 [20]) was 28.3% and the inhibition of growth at 0.0313 µg/mL (Candida albicans [21]) was 99.3%. The viability at 25 µM (MCF7 [22]) was 101%, the viability at 100 µM (CCRF-CEM [23]) was 0.1% and the inhibition of growth at 0.25 µg/mL (Candida albicans [24]) was 99%. The inhibition of growth at 8 µg/mL (Candida albicans [25]) was 99.8%, the inhibition of growth at 2 µg/mL (Candida albicans [26]) was 100% and the inhibition of growth at 0.5 µg/mL (Candida albicans [27]) was 99.1%. For the same compound, the “log(activity)” value (Candida albicans [28]) was 0.8 and the inhibition of growth at 8 µg/mL (Candida albicans [29]) was 99.4%.
CC(Cn1cnc2c1c(=O)n(C)c(=O)n2C)OC(=O)Nc1ccccc1 (configuration not stated) showed an inhibition of growth at 0.125 µg/mL (Candida albicans [1]) of 100%, an inhibition of growth at 8 µg/mL (Candida albicans [2]) of 99.2% and an inhibition of growth at 16 µg/mL (Candida albicans [3]) of 99.1%. For the same compound, the viability at 50 µM (MCF7 [4]) was 83.6%, the viability at 25 µM (CCRF-CEM [5]) was 78.9% and the inhibition of growth at 4 µg/mL (Candida albicans [6]) was 99.7%. The inhibition of growth at 0.0313 µg/mL (Candida albicans [7]) was 100%, the inhibition of growth at 0.0625 µg/mL (Candida albicans [8]) was 100% and the inhibition of growth at 1 µg/mL (Candida albicans [9]) was 99.9%. The inhibition of growth at 16 µg/mL (Candida albicans [10]) was 100%, the viability at 50 µM (CCRF-CEM [11]) was 73.1% and the inhibition of growth at 0.125 µg/mL (Candida albicans [12]) was 99.3%. The inhibition of growth at 0.5 µg/mL (Candida albicans [13]) was 100%, the inhibition of growth at 2 µg/mL (Candida albicans [14]) was 99.4% and the inhibition of growth at 0.0625 µg/mL (Candida albicans [15]) was 99.3%. It also gave a viability at 200 µM (CCRF-CEM [16]) of 38.5%, a viability at 100 µM (MCF7 [17]) of 84.7% and an inhibition of growth at 1 µg/mL (Candida albicans [18]) of 99.3%. The inhibition of growth at 0.25 µg/mL (Candida albicans [19]) was 100%, the viability at 200 µM (MCF7 [20]) was 81% and the inhibition of growth at 0.0313 µg/mL (Candida albicans [21]) was 99.4%. The viability at 25 µM (MCF7 [22]) was 91.9%, the viability at 100 µM (CCRF-CEM [23]) was 53.5% and the inhibition of growth at 0.25 µg/mL (Candida albicans [24]) was 99.2%. For the same compound, the inhibition of growth at 8 µg/mL (Candida albicans [25]) was 99.9%, the inhibition of growth at 2 µg/mL (Candida albicans [26]) was 100% and the inhibition of growth at 0.5 µg/mL (Candida albicans [27]) was 99.2%. The “log(activity)” value (Candida albicans [28]) was 0.6 and the inhibition of growth at 8 µg/mL (Candida albicans [29]) was 99.2%.
CC(Cn1cnc2c1c(=O)n(C)c(=O)n2C)OC(=O)CC(=O)c1ccc(F)cc1 (configuration not stated) gave an inhibition of growth at 0.125 µg/mL (Candida albicans [1]) of 99.8%, an inhibition of growth at 8 µg/mL (Candida albicans [2]) of 99.4% and an inhibition of growth at 16 µg/mL (Candida albicans [3]) of 99.7%. For the same compound, the viability at 50 µM (MCF7 [4]) was 77.9%, the viability at 25 µM (CCRF-CEM [5]) was 83.5% and the inhibition of growth at 4 µg/mL (Candida albicans [6]) was 100%. It also gave an inhibition of growth at 0.0313 µg/mL (Candida albicans [7]) of 99.7%, an inhibition of growth at 0.0625 µg/mL (Candida albicans [8]) of 99.9% and an inhibition of growth at 1 µg/mL (Candida albicans [9]) of 100%. It also gave an inhibition of growth at 16 µg/mL (Candida albicans [10]) of 100%, a viability at 50 µM (CCRF-CEM [11]) of 51.1% and an inhibition of growth at 0.125 µg/mL (Candida albicans [12]) of 99.5%. The inhibition of growth at 0.5 µg/mL (Candida albicans [13]) was 99.7%, the inhibition of growth at 2 µg/mL (Candida albicans [14]) was 99.3% and the inhibition of growth at 0.0625 µg/mL (Candida albicans [15]) was 99.3%. It also gave a viability at 200 µM (CCRF-CEM [16]) of 20.1%, a viability at 100 µM (MCF7 [17]) of 83.8% and an inhibition of growth at 1 µg/mL (Candida albicans [18]) of 100%. It also gave an inhibition of growth at 0.25 µg/mL (Candida albicans [19]) of 99.7%, a viability at 200 µM (MCF7 [20]) of 76.8% and an inhibition of growth at 0.0313 µg/mL (Candida albicans [21]) of 98.9%. It also gave a viability at 25 µM (MCF7 [22]) of 88.5%, a viability at 100 µM (CCRF-CEM [23]) of 43.8% and an inhibition of growth at 0.25 µg/mL (Candida albicans [24]) of 99.3%. The inhibition of growth at 8 µg/mL (Candida albicans [25]) was 99.8%, the inhibition of growth at 2 µg/mL (Candida albicans [26]) was 100% and the inhibition of growth at 0.5 µg/mL (Candida albicans [27]) was 99.3%. The “log(activity)” value (Candida albicans [28]) was 0.9 and the inhibition of growth at 8 µg/mL (Candida albicans [29]) was 99.3%.
